Source: the RNAGym collection of RNA variant scans (doi:10.1126/science.aae0568)
Fewer inactive variants are shown than the library holds.

B1: tRNA (parent)
chain: GUUCCGUUGGCGUAAUGGUAACGCGUCUCCCUCCUAAGGAGAAGACUGCGGGUUCGAGUCCCGUACGGAACG

Variants of: B1
Assay: yeast fitness relative to wild type (ratio to wild type); higher = fitter; tRNA-Arg(CCU), competitive growth, 37 C, YPD
Method in brief: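 The tRNA-Arg(CCU) gene variants were made by chemical synthesis with a 3% per-site mutation rate at 69 sites and inserted at the native genomic locus of Saccharomyces cerevisiae. After pooling, the strains were competed in YPD at 37°C for 24 hours in six parallel replicates. Gene amplicons from the start population and each end population were read by 100-nucleotide paired-end sequencing, and Darwinian fitness relative to wild type was taken from genotype frequency changes. Genotypes needed ≥ 100 starting reads, and estimates < 0.5 were set to 0.5.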

Variant | yeast fitness
C29G C30U | 0.632
C29G C33U G50A A70C | ≤ 0.5
C29U C55U A65G | ≤ 0.5
C29G C34U A42G | ≤ 0.5
C29A G50A | 0.678
C29A C46G A65G A70U | ≤ 0.5
C29U C33U A40G U47A | ≤ 0.5
C29A A65U | 0.626
C29A A65G | 0.667
C29A C55U A69U | ≤ 0.5
C29A A40U A45C C46A C49A A57G | ≤ 0.5
C29U G38A G48C C62G | 0.525
C29G C49G C55A | ≤ 0.5
C29U A37C | 0.894
C29U A65C C66G | 0.57
C29A C31G C49A C55G | 0.549
C29G C46G G48C | 0.533
C29G C49U A65C | ≤ 0.5
C29U C34A | 0.761
C29G U64G | 0.635
C29G U64C | 0.688
C29G U32C A36G | 0.597
C29U G38C A45G G51C | ≤ 0.5
C29A A45C C46G G68C | ≤ 0.5

Variant | yeast fitness
C29G C33G U35G G44A A57G C66U A69U | ≤ 0.5
C29G C31U A37U C62U A70G | ≤ 0.5
C29G A37U | 0.566
C29G C30U G58A | 0.608
C29A A57C U59A | 0.55
C29A A37C A40U G63A | 0.519
C29G A37C C60A A70G | ≤ 0.5
C29U C49G C60A | ≤ 0.5
C29G C46U A57G | 0.642
C29U A45C G63A | 0.578
C29A C34G A36G A40C U47A U64C | ≤ 0.5
C29G C31A A43C G67A | ≤ 0.5
C29G G41C A65U | ≤ 0.5
C29U C31U C66U | 0.591
C29A U47C G50C A57C | 0.582
C29G A36G C55U | ≤ 0.5
C29G A36U A65U | ≤ 0.5
C29A C30A G50A | ≤ 0.5
C29G U59G U64C | 0.549
C29G A43G A45C | ≤ 0.5
C29U A43C | 0.948
C29U A43U | 1.04
C29U C55G G68C | ≤ 0.5
C29U C31G G38A G51A G58C | ≤ 0.5

Variant | yeast fitness
C29U A42U A43U C55G C62G | ≤ 0.5
C29A A36U | ≤ 0.5
C29U A70G | 0.887
C29G G52C A57U A65G | ≤ 0.5
C29A G58A C61G A70U | 0.642
C29U C62U A70C | 0.604
C29G U47A G48A | 0.553
C29A A37C A45C U47A | 0.573
C29G G48A G67C | ≤ 0.5
C29G A36U A42G C55A | ≤ 0.5
C29G C33G G41C C66U | 0.607
C29G G39C A65C | 0.546
C29G A37G G51A C55A | ≤ 0.5
C29G G51A A69U | ≤ 0.5
C29G C34U G52A C60U | 0.548
C29U A43C G51A | ≤ 0.5
C29G G52C A57U | ≤ 0.5
C29A U32A A65C | ≤ 0.5
C29G C49U G63A | 0.513
C29U C33U U35C U54A | ≤ 0.5
C29U C31U U54G G68C | ≤ 0.5
C29U C31U U54G G68A | ≤ 0.5
C29G A42C G51A A70U | ≤ 0.5
C29U C31U U54G A65U G67A | 0.565

Variant | yeast fitness
C29G G41A C61U | 0.531
C29U A40G C60G | ≤ 0.5
C29A C46U | 0.724
C29U C31A C66G G67U | ≤ 0.5
C29G A40U G44A | ≤ 0.5
C29G G48C C61A | 0.564
U28G U59A A70C | ≤ 0.5
C29A A43C | 0.748
C29U A42U A45C | 0.51
C29A G48A C66U | ≤ 0.5
C29G C61U C66A | ≤ 0.5
C29A C55U G63C U64C | ≤ 0.5
C29A G44A A70G | 0.804
C29A C30A G67U | 0.667
C29U A45C U54A C55A | ≤ 0.5
C29A A45C G48C C49G | ≤ 0.5
C29A G41A A43C A69C | ≤ 0.5
C29G A40G | 0.648
C29U A37G C61G A69U | ≤ 0.5
C29G G39C | 0.852
C29A C30G G38U | ≤ 0.5
C29G A43U C46U G67C | ≤ 0.5
C29G C31G C46G C55U A65U | 0.627
C29G C30A C49U | ≤ 0.5

Variant | yeast fitness
C29U C31U G41C | ≤ 0.5
C29A G56C A57G G68U | ≤ 0.5
C29A A40C | 0.741
C29A A40U | 0.684
C29G C49G G68C | ≤ 0.5
C29G A37G A70G | 0.562
C29A G41A A43C C49U | ≤ 0.5
C29G C49A U64A | ≤ 0.5
C29U A43G G44A C46A | 0.609
C29A C30U G48A G50A C60A | ≤ 0.5
C29A G67C | 0.646
C29A G67A | 0.605
C29U A40U U53A C60A A65G | ≤ 0.5
C29U A36U C61U | ≤ 0.5
C29G G44A | 0.593
C29G G50C C66A | 0.518
C29A U35G | ≤ 0.5
C29A U35A | 0.672
C29G C30G C49A G56C C61U | 0.982
C29G C34G C60G | 0.562
C29G U32A A65U | ≤ 0.5
C29G G41A | 0.723
C29G A45G G52C A57U | ≤ 0.5
C29U A43U A69C | 0.735

Variant | yeast fitness
C29A U47C | 0.713
C29G G48A A65G C66U | ≤ 0.5
C29U C34U G48C G52A | ≤ 0.5
C29A C33G A45C | 0.543
C29U C33U G39C A57U | ≤ 0.5
C29A C33U G67A | ≤ 0.5
C29G C46U G56A | ≤ 0.5
C29G U35C U54C C61A | ≤ 0.5
C29G G39C U47A | 0.978
C29A C66A G68C | ≤ 0.5
C29A A37U A65U | ≤ 0.5
C29U C31U G41C A65G | 0.609
C29A A65U G67A | 0.5
C29G C31A G44C A65C | ≤ 0.5
C29G C49G C60G | ≤ 0.5
C29G C30U G41C C66G G68A | ≤ 0.5
C29G C31A C55U A70U | ≤ 0.5
C29A U35C A45C C49U | ≤ 0.5
C29U C30A A37U A57C | ≤ 0.5
C29G G41A U47G | ≤ 0.5
C29A A37G C49A U64C G68A | ≤ 0.5
C29G U35A A42U | ≤ 0.5
C29G G38C C49U A65U | ≤ 0.5
C29G G58C | 0.642

Variant | yeast fitness
C29U C33G G52A G58C A70G | ≤ 0.5
C29A U35C A45U C60G G63C | 0.538
C29G C55A A69U | ≤ 0.5
C29G G50A | 0.605
C29U C33G A69U | ≤ 0.5
C29G C46A G68A | ≤ 0.5
C29G U35A A36C | ≤ 0.5
C29U C33A | 0.7
C29U C33G | 0.689
C29G C49G G63C | ≤ 0.5
C29U C31A C46U | 0.552
C29G C55A | 0.577
C29G C55G | 0.538
C29G U35A G58C C66U | ≤ 0.5
C29A A45C C46U G51A G56A | ≤ 0.5
C29G A45G | 0.609
C29G U47A C66A | 0.532
C29G U32A U64A | ≤ 0.5
C29U A57G C60G U64C | 0.609
C29U G38C A45U U59C | 0.592
C29A C34G | ≤ 0.5
C29G A43U | 0.594
C29G C49U G58C | 0.558
